GI50, inhibition and IC50 data for ten compounds are collected here from ChEMBL document CHEMBL4043201, “Conjugates of 18β-glycyrrhetinic acid derivatives with 3-(1H-benzo[d]imidazol-2-yl)propanoic acid as Pin1 inhibitors displaying anti-prostate cancer ability” (Bioorg Med Chem, 2017).

One assay has as its system PC-3. Nature of the assay: Antiproliferative activity against human PC3 cells assessed as inhibition of cell growth incubated for 96 hrs by MTT assay. Type of assay: functional. As to conditions: PC-3, 96 h. The essentials: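 PC-3 cells grown in RPMI1640 with 10% heat-inactivated FBS, seeded at 2×10^4 cells/well and kept 24 h at 37 °C in 5% CO2. Compounds were then added at various concentrations for 96 h. MTT (2 mg/mL) was added for a further 4 h, cells dissolved in DMSO, and A570 read. Growth was treated/untreated cell number, with GI50 calculated from inhibition ratios. Mean of three independent runs.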
On to `CC1(C)C(=O)CC[C@]2(C)[C@H]3C(=O)C=C4[C@@H]5C[C@@](C)(C(=O)NCCn6c(CCC(=O)O)nc7ccccc76)CC[C@]5(C)CC[C@@]4(C)[C@]3(C)CC[C@@H]12`, for which the GI50 was above 50 µM.
Take `COC(=O)[C@@]1(C)CC[C@]2(C)CC[C@]3(C)C(=CC(=O)[C@@H]4[C@@]5(C)CC[C@H](OC(=O)CCn6c(CCC(=O)O)nc7ccccc76)C(C)(C)[C@@H]5CC[C@]43C)[C@@H]2C1`: the GI50 was determined as 16.1 µM.
For `CC1(C)C(=O)CC[C@]2(C)[C@H]3CC=C4[C@@H]5C[C@@](C)(C(=O)OCCCn6c(CCC(=O)O)nc7ccccc76)CC[C@]5(C)CC[C@@]4(C)[C@]3(C)CC[C@@H]12`, the GI50 was determined as 13 µM.
As for `O=C1C=CC(=O)c2c(O)cccc21` [JUGLONE], the GI50 came to 4.77 µM.
As to `CC1(C)[C@@H](O)CC[C@]2(C)[C@H]3CC=C4[C@@H]5C[C@@](C)(C(=O)OCCn6c(CCC(=O)O)nc7ccccc76)CC[C@]5(C)CC[C@@]4(C)[C@]3(C)CC[C@@H]12`, the GI50 is above 50 µM.
Still for that read-out and setting: as for `CC(=O)O[C@H]1CC[C@]2(C)[C@H]3C(=O)C=C4[C@@H]5C[C@@](C)(C(=O)OCCCn6c(CCC(=O)O)nc7ccccc76)CC[C@]5(C)CC[C@@]4(C)[C@]3(C)CC[C@H]2C1(C)C`, the figure is 11.8 µM; as for `CC1(C)C(=O)CC[C@]2(C)[C@H]3C(=O)C=C4[C@@H]5C[C@@](C)(C(=O)OCCn6c(CCC(=O)O)nc7ccccc76)CC[C@]5(C)CC[C@@]4(C)[C@]3(C)CC[C@@H]12`, 39.9 µM.
On to `CC1(C)[C@@H](O)CC[C@]2(C)[C@H]3C(=O)C=C4[C@@H]5C[C@@](C)(C(=O)O)CC[C@]5(C)CC[C@@]4(C)[C@]3(C)CC[C@@H]12` [ENOXOLONE], for which the GI50 worked out at 95.7 µM.
Take `CC1(C)C(=O)CC[C@]2(C)[C@H]3C(=O)C=C4[C@@H]5C[C@@](C)(C(=O)NCCCn6c(CCC(=O)O)nc7ccccc76)CC[C@]5(C)CC[C@@]4(C)[C@]3(C)CC[C@@H]12`: the 50% growth inhibitory concentration (GI50) is above 50 µM.
For `CC1(C)C(=O)CC[C@]2(C)[C@H]3CC=C4[C@@H]5C[C@@](C)(C(=O)OCCn6c(CCC(=O)O)nc7ccccc76)CC[C@]5(C)CC[C@@]4(C)[C@]3(C)CC[C@@H]12`, the GI50 came out at 18.4 µM.

Another assay relates to LNCaP. Description: Antiproliferative activity against human LNCAP cells assessed as inhibition of cell growth incubated for 96 hrs by MTT assay. Type of assay: functional.
Settings: not given
The essentials: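 MTT growth assay. Cells seeded at 2×10^4 per well and held 24 h at 37 °C under 5% CO2 before compound was added at a range of concentrations. Exposure lasted 96 h, then 2 mg/mL MTT was added for 4 h. Cells were dissolved in DMSO and absorbance read at 570 nm. Growth was taken as treated/untreated cell number. GI50 was derived from the inhibition ratios. Three independent experiments, mean reported.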
Turning to `CC1(C)C(=O)CC[C@]2(C)[C@H]3C(=O)C=C4[C@@H]5C[C@@](C)(C(=O)NCCn6c(CCC(=O)O)nc7ccccc76)CC[C@]5(C)CC[C@@]4(C)[C@]3(C)CC[C@@H]12`, the GI50 was above 50 µM.
Turning to `COC(=O)[C@@]1(C)CC[C@]2(C)CC[C@]3(C)C(=CC(=O)[C@@H]4[C@@]5(C)CC[C@H](OC(=O)CCn6c(CCC(=O)O)nc7ccccc76)C(C)(C)[C@@H]5CC[C@]43C)[C@@H]2C1`, the GI50 worked out at 26.6 µM.
With `CC1(C)C(=O)CC[C@]2(C)[C@H]3CC=C4[C@@H]5C[C@@](C)(C(=O)OCCCn6c(CCC(=O)O)nc7ccccc76)CC[C@]5(C)CC[C@@]4(C)[C@]3(C)CC[C@@H]12`, the GI50 was determined as 19.7 µM.
Consider `CC1(C)[C@@H](O)CC[C@]2(C)[C@H]3CC=C4[C@@H]5C[C@@](C)(C(=O)OCCn6c(CCC(=O)O)nc7ccccc76)CC[C@]5(C)CC[C@@]4(C)[C@]3(C)CC[C@@H]12`, for which the GI50 is above 50 µM.
Regarding `CC(=O)O[C@H]1CC[C@]2(C)[C@H]3C(=O)C=C4[C@@H]5C[C@@](C)(C(=O)OCCCn6c(CCC(=O)O)nc7ccccc76)CC[C@]5(C)CC[C@@]4(C)[C@]3(C)CC[C@H]2C1(C)C`, the GI50 was found to be 15.5 µM.
For the compound `CC1(C)C(=O)CC[C@]2(C)[C@H]3C(=O)C=C4[C@@H]5C[C@@](C)(C(=O)OCCn6c(CCC(=O)O)nc7ccccc76)CC[C@]5(C)CC[C@@]4(C)[C@]3(C)CC[C@@H]12`, the 50% growth inhibitory concentration (GI50) was 48.9 µM.
Regarding `CC1(C)C(=O)CC[C@]2(C)[C@H]3C(=O)C=C4[C@@H]5C[C@@](C)(C(=O)NCCCn6c(CCC(=O)O)nc7ccccc76)CC[C@]5(C)CC[C@@]4(C)[C@]3(C)CC[C@@H]12`, the GI50 is above 50 µM.
On the same count and under the same terms, as for `CC1(C)C(=O)CC[C@]2(C)[C@H]3CC=C4[C@@H]5C[C@@](C)(C(=O)OCCn6c(CCC(=O)O)nc7ccccc76)CC[C@]5(C)CC[C@@]4(C)[C@]3(C)CC[C@@H]12`, the figure is 25.8 µM.

For the next assay, the target named is T1, Peptidyl-prolyl cis-trans isomerase NIMA-interacting 1 (Homo sapiens, UniProt Q13526). Description: Inhibition of Pin1 (unknown origin) assessed as reduction in peptidyl-prolyl isomerase activity at 10 uM incubated for 30 mins using Suc-Ala-Glu-cis-Pro-Phe-4-nitroanilide substrate by protease coupled assay.
T1 sequence (Q13526 whole entry): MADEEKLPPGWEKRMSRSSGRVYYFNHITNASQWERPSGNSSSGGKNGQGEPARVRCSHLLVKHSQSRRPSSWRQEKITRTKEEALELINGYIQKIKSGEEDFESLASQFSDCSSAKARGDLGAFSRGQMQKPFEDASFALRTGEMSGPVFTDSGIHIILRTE
Settings: not given
In short, it runs like this: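 Commercial Pin1 in 35 mM HEPES pH 7.8 was pre-equilibrated with compound (DMSO solutions) for 30 min at 10 °C. Ice-cold chymotrypsin (stock 60 mg/mL in 0.001 M HCl) was added, then Suc-Ala-Glu-cis-Pro-Phe-4-nitroanilide in 0.47 mol/L LiCl/trifluoroethanol was added to start the reaction. Absorbance at 390 nm was monitored for 90 s at 10 °C.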
On to `CC1(C)C(=O)CC[C@]2(C)[C@H]3C(=O)C=C4[C@@H]5C[C@@](C)(C(=O)NCCn6c(CCC(=O)O)nc7ccccc76)CC[C@]5(C)CC[C@@]4(C)[C@]3(C)CC[C@@H]12`, for which the inhibition is 38%.
In the case of `COC(=O)[C@@]1(C)CC[C@]2(C)CC[C@]3(C)C(=CC(=O)[C@@H]4[C@@]5(C)CC[C@H](OC(=O)CCn6c(CCC(=O)O)nc7ccccc76)C(C)(C)[C@@H]5CC[C@]43C)[C@@H]2C1`, the inhibition came out at 88%.
Take `CC1(C)C(=O)CC[C@]2(C)[C@H]3CC=C4[C@@H]5C[C@@](C)(C(=O)OCCCn6c(CCC(=O)O)nc7ccccc76)CC[C@]5(C)CC[C@@]4(C)[C@]3(C)CC[C@@H]12`: the inhibition turned out to be 98%.
As to `O=C1C=CC(=O)c2c(O)cccc21` [JUGLONE], the inhibition was determined as 44%.
In the case of `CC1(C)[C@@H](O)CC[C@]2(C)[C@H]3CC=C4[C@@H]5C[C@@](C)(C(=O)OCCn6c(CCC(=O)O)nc7ccccc76)CC[C@]5(C)CC[C@@]4(C)[C@]3(C)CC[C@@H]12`, the inhibition came to 54%.
For `CC(=O)O[C@H]1CC[C@]2(C)[C@H]3C(=O)C=C4[C@@H]5C[C@@](C)(C(=O)OCCCn6c(CCC(=O)O)nc7ccccc76)CC[C@]5(C)CC[C@@]4(C)[C@]3(C)CC[C@H]2C1(C)C`, the inhibition was 100%.
Consider `CC1(C)C(=O)CC[C@]2(C)[C@H]3C(=O)C=C4[C@@H]5C[C@@](C)(C(=O)OCCn6c(CCC(=O)O)nc7ccccc76)CC[C@]5(C)CC[C@@]4(C)[C@]3(C)CC[C@@H]12`, for which the inhibition was found to be 63%.
As for `CC1(C)[C@@H](O)CC[C@]2(C)[C@H]3C(=O)C=C4[C@@H]5C[C@@](C)(C(=O)O)CC[C@]5(C)CC[C@@]4(C)[C@]3(C)CC[C@@H]12` [ENOXOLONE], the inhibition was 34%.
`CC1(C)C(=O)CC[C@]2(C)[C@H]3C(=O)C=C4[C@@H]5C[C@@](C)(C(=O)NCCCn6c(CCC(=O)O)nc7ccccc76)CC[C@]5(C)CC[C@@]4(C)[C@]3(C)CC[C@@H]12`: the inhibition is 28%.
As for `CC1(C)C(=O)CC[C@]2(C)[C@H]3CC=C4[C@@H]5C[C@@](C)(C(=O)OCCn6c(CCC(=O)O)nc7ccccc76)CC[C@]5(C)CC[C@@]4(C)[C@]3(C)CC[C@@H]12`, the inhibition turned out to be 69%.

The target in another assay is T1, Peptidyl-prolyl cis-trans isomerase NIMA-interacting 1. Description: Inhibition of Pin1 (unknown origin) assessed as reduction in peptidyl-prolyl isomerase activity incubated for 30 mins using Suc-Ala-Glu-cis-Pro-Phe-4-nitroanilide substrate by protease coupled assay.
Settings: not given
On to `CC1(C)C(=O)CC[C@]2(C)[C@H]3C(=O)C=C4[C@@H]5C[C@@](C)(C(=O)NCCn6c(CCC(=O)O)nc7ccccc76)CC[C@]5(C)CC[C@@]4(C)[C@]3(C)CC[C@@H]12`, for which the IC50 is above 10 µM.
In the case of `CC1(C)C(=O)CC[C@]2(C)[C@H]3CC=C4[C@@H]5C[C@@](C)(C(=O)OCCCn6c(CCC(=O)O)nc7ccccc76)CC[C@]5(C)CC[C@@]4(C)[C@]3(C)CC[C@@H]12`, the IC50 is 3.8 µM.
`O=C1C=CC(=O)c2c(O)cccc21` [JUGLONE]: the IC50 worked out at 10.8 µM.
As to `CC(=O)O[C@H]1CC[C@]2(C)[C@H]3C(=O)C=C4[C@@H]5C[C@@](C)(C(=O)OCCCn6c(CCC(=O)O)nc7ccccc76)CC[C@]5(C)CC[C@@]4(C)[C@]3(C)CC[C@H]2C1(C)C`, the IC50 was found to be 1.33 µM.
As for `CC1(C)[C@@H](O)CC[C@]2(C)[C@H]3C(=O)C=C4[C@@H]5C[C@@](C)(C(=O)O)CC[C@]5(C)CC[C@@]4(C)[C@]3(C)CC[C@@H]12` [ENOXOLONE], the IC50 is above 10 µM.
With `CC1(C)C(=O)CC[C@]2(C)[C@H]3C(=O)C=C4[C@@H]5C[C@@](C)(C(=O)NCCCn6c(CCC(=O)O)nc7ccccc76)CC[C@]5(C)CC[C@@]4(C)[C@]3(C)CC[C@@H]12`, the IC50 was above 10 µM.
